Legend:
Type in all cases: functional, cell-based
A-431 = experiment: In vitro cytotoxicity of compound against human A431 (epidermoid) cancer cell line after 72 hr of drug exposure; settings: A-431, 72 h
Summary of the method: (§1)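 Cytotoxicity was measured as an IC50 on a panel of human cancer lines: A431 (epidermoid), A549 (non-small-cell lung), MCF7 (breast) and MCF7-MDR (breast). The parent, unmodified taxoids were tested on the same lines.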

NCI/ADR-RES = experiment: In vitro cytotoxicity of compound against human MCF-7-MDR (breast) cancer cell line after 72 hr of drug exposure; summary of the method: as §1
A549 = experiment: In vitro cytotoxicity of compound against human A549 (non small cell lung) cancer cell line after 72 hr of drug exposure; settings: A549, 72 h; summary of the method: as §1

SMILES | IC50 (A-431) [nM] | IC50 (NCI/ADR-RES) [nM] | IC50 (A549) [nM]
CCC(=O)O[C@H]1C(=O)[C@@]2(C)[C@H]([C@H](OC(=O)c3ccccc3)[C@]3(O)C[C@H](OC(=O)[C@H](O)[C@H](C=C(C)C)NC(=O)OC(C)(C)C)C(C)=C1C3(C)C)[C@]1(OC(C)=O)CO[C@@H]1C[C@@H]2O | 0.09 | 2.2 | 0.1
CSSCCC(=O)O[C@H]1C(=O)[C@@]2(C)[C@H]([C@H](OC(=O)c3ccccc3)[C@]3(O)C[C@H](OC(=O)[C@H](O)[C@H](C=C(C)C)NC(=O)OC(C)(C)C)C(C)=C1C3(C)C)[C@]1(OC(C)=O)CO[C@@H]1C[C@@H]2O | 0.5 |  | 0.8
CSSCCC(=O)O[C@H]1C[C@H]2OC[C@@]2(OC(C)=O)[C@H]2[C@H](OC(=O)c3ccccc3)[C@]3(O)C[C@H](OC(=O)[C@H](O)[C@H](C=C(C)C)NC(=O)OC(C)(C)C)C(C)=C([C@@H](OC(=O)N4CCOCC4)C(=O)[C@]12C)C3(C)C | > 3 |  | 
CCC(=O)O[C@H]1C(=O)[C@]2(C)[C@@H](OC(=O)CCSSC)C[C@H]3OC[C@@]3(OC(C)=O)[C@H]2[C@H](OC(=O)c2ccccc2)[C@]2(O)C[C@H](OC(=O)[C@H](O)[C@H](C=C(C)C)NC(=O)OC(C)(C)C)C(C)=C1C2(C)C | 2 |  | 
CCC(=O)O[C@H]1C(=O)[C@@]2(C)[C@H]([C@H](OC(=O)c3ccccc3)[C@]3(O)C[C@H](OC(=O)[C@H](OC(=O)CCSSC)[C@H](C=C(C)C)NC(=O)OC(C)(C)C)C(C)=C1C3(C)C)[C@]1(OC(C)=O)CO[C@@H]1C[C@@H]2O | > 3 |  | 0.9
CSSc1cccc(C(=O)O[C@H]2C(=O)[C@@]3(C)[C@H]([C@H](OC(=O)c4ccccc4)[C@]4(O)C[C@H](OC(=O)[C@H](O)[C@H](C=C(C)C)NC(=O)OC(C)(C)C)C(C)=C2C4(C)C)[C@]2(OC(C)=O)CO[C@@H]2C[C@@H]3O)c1 | > 3 |  | > 3
CSSc1cccc(C(=O)O[C@H]2[C@@H]3[C@]4(OC(C)=O)CO[C@@H]4C[C@H](O)[C@@]3(C)C(=O)[C@H](OC(C)=O)C3=C(C)[C@@H](OC(=O)[C@H](O)[C@H](C=C(C)C)NC(=O)OC(C)(C)C)C[C@]2(O)C3(C)C)c1 | > 3 |  | > 3
CSSCC(=O)O[C@H]1C(=O)[C@@]2(C)[C@H]([C@H](OC(=O)c3ccccc3)[C@]3(O)C[C@H](OC(=O)[C@H](O)[C@H](C=C(C)C)NC(=O)OC(C)(C)C)C(C)=C1C3(C)C)[C@]1(OC(C)=O)CO[C@@H]1C[C@@H]2O | 0.7 |  | 0.8
CC(=O)O[C@H]1C(=O)[C@@]2(C)[C@H]([C@H](OC(=O)c3ccccc3)[C@]3(O)C[C@H](OC(=O)[C@H](O)[C@@H](NC(=O)c4ccccc4)c4ccccc4)C(C)=C1C3(C)C)[C@]1(OC(C)=O)CO[C@@H]1C[C@@H]2O [PACLITAXEL] |  | 299 | 
